High-throughput results (PubChem)
RGS4 inh: human RGS4 inhibition | P49798 | HEK293 M3R/RGS4 inducible, Fluo-4 calcium flux; hits give high values; triggered by carbachol at its EC20 | B-score at 10 µM | hit rate 0.45% among 310,000 | AID 463165;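 active = B-score, a plate-corrected calcium signal, over three deviations above library mean, with baseline fluorescence within five deviations of library mean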;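 note: RGS4 expression induced by doxycycline in cells with stable M3 receptor; B-score is computed from the integrated fluorescence ratio over baseline after carbachol; higher B-score means a larger calcium signal and so more RGS4 inhibition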
Target sequence (P49798 whole entry, looked up): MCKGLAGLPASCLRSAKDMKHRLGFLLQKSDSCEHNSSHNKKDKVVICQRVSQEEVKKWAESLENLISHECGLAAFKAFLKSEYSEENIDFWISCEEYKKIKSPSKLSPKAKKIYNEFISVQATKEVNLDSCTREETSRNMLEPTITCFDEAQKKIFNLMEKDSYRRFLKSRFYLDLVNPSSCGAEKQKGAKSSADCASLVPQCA
RGS4 pot: RGS4 potentiation or activation; HEK293 M3R/inducible RGS4, carbachol calcium flux Fluo4; hits give low values; B-score at 10 µM; hit rate 0.92% among 310,000;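 active = B-score of the integrated calcium signal more than 4 SD below the library mean, with starting fluorescence not abnormally high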;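 note: negative B-score means reduced calcium response which marks RGS4 activation or potentiation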
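System: HEK293 FlpIn-TREx cells, stable M3R, doxycycline-inducible RGS4. Timing: overnight RGS4 induction, 30 min dye load 37 °C, 20 min compound RT. Also added: carbachol, ECmax concentration. Measured by: Fluo4 fluorescence kinetic imaging of calcium. Evaluation: integrated calcium ratio converted to B score.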
MrgX1 antag: human MrgX1 receptor antagonism, primary screen; Q96LB2; MRGX1-HEK293 calcium flux, Fluo-4, BAM8-22 antagonism; hits give low values; B-score at 10 µM; hit rate 1.3% among 310,000; AID 588676;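 active = calcium-response B-score plate-corrected more than 3 library SD below zero, starting fluorescence within 5 deviations, no agonist response on first addition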;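 note: peak minus trough fluorescence over baseline after final BAM8-22 challenge near maximal dose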
Target sequence (Q96LB2 whole entry, looked up): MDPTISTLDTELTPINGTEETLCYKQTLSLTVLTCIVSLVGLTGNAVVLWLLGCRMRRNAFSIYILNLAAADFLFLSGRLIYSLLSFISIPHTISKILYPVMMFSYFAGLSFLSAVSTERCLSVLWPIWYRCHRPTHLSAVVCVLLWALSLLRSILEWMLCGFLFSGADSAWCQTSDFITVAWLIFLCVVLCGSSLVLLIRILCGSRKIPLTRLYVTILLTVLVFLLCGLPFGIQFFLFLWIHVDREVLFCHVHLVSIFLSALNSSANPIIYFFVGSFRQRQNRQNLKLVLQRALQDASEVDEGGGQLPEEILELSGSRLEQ
MrgX1 agonist: activates human MrgX1 receptor signaling | MrgX1-HEK293 cells, Fluo-4 calcium fluorescence, agonist mode; hits give high values | B-score at 10 µM | hit rate 0.44% among 310,000 | AID 588627;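 active = calcium response B-score plate-corrected fluorescence ratio at least 3 library SD, with starting fluorescence B-score inside 5 SD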
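Test system: HEK293 cells stably expressing human MrgX1 receptor; amount: 15,000 cells per well; doses: compound delivered in addition one of three; times: overnight plating before 1 h dye loading; detection: Fluo-4 NW calcium-flux fluorescence, kinetic read; read-out basis: B-scored fluorescence response ratio; controls: positive and negative controls per plate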
MrgX1 PAM: allosterically activates human MrgX1 receptor signaling. Q96LB2. MrgX1-HEK293, Fluo-4 calcium flux, FDSS; hits give high values. B-score at 10 µM. hit rate 0.63% among 310,000. AID 588675;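 active = plate-corrected calcium response at least 3 library SD above typical, normal starting fluorescence, not activating the receptor alone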;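 note: compound read alongside a low EC10 to EC30 dose of BAM8-22 agonist; peak minus trough fluorescence over baseline measured at the second addition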
MrgX1 allo conf: confirmation of human MrgX1 receptor positive allosteric modulators | shares compounds with MrgX1 PAM | MrgX1-HEK293, Fluo-4 calcium fluorescence, FDSS | activation (ratio percentage), % at 10 µM | hit rate 13% among 1,200 | AID 602413;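 active = ratio at least 3 SD above the weak peptide control, stable starting fluorescence, no direct agonism earlier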;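 note: compound followed by low BAM8-22 agonist challenge near EC20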
HEK293 Ca flux: counter-screen for MrgX1 antagonists: effect in parental HEK293 cells. shares compounds with MrgX1 antag. hit rate 2% among 4,000. Fluo-4 calcium fluorescence, FDSS. fluorescence ratio F(max-min)/F0 at 10 µM;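 active = duplicate-averaged calcium fluorescence ratio at least three times the standard deviation of buffer wells, a nonspecific response in parental cells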
HEK293 Ca counter: MrgX1 allosteric activator counter-screen hit in parental HEK293 cells. hit rate 0.4% among 4,000. fluorescence ratio F(max-min)/F0 at 10 µM. parental HEK293 calcium flux, Fluo-4 fluorescence ratio; hits give high values. shares compounds with MrgX1 antag;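 active = calcium fluorescence ratio, averaged over duplicates, at least 3 SD of the buffer-well ratio, meaning a nonspecific response in receptor-free cells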;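 note: untransfected parental HEK293 lacking MrgX1 used as counterscreen for MrgX1 allosteric activators; fluorescence change taken during the second addition on a kinetic imager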
HEK293 Ca cntr2: counter-screen for MrgX1 activators: effect in parental HEK293 cells. hit rate 8.7% among 4,000. Fluo-4 calcium fluorescence (FDSS); hits give high values. shares compounds with MrgX1 antag. fluorescence ratio F(max-min)/F0 at 10 µM;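 active = calcium fluorescence ratio at least three times the spread of buffer wells, meaning a non-specific response in parental cells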
A number is an active result. Compounds with a hit are over-represented: about 3.5% of the library has one in this group of screens.

For CCN1CCN(CCCN(Cc2cccs2)C(=S)Nc2ccccc2C)CC1 the results were RGS4 inh inactive, RGS4 pot inactive, MrgX1 antag inactive, MrgX1 agonist inactive and MrgX1 PAM inactive.
Screening O=C(O)c1cccc(N2C(=O)c3ccc(C(=O)c4cccc([N+](=O)[O-])c4)cc3C2=O)c1 returned RGS4 inh inactive, RGS4 pot inactive, MrgX1 antag inactive, MrgX1 agonist inactive and MrgX1 PAM inactive.
COCCSc1nc(N)c(NC(=O)c2ccco2)c(=O)[nH]1 was read as RGS4 inh inactive, RGS4 pot inactive, MrgX1 antag inactive, MrgX1 agonist inactive and MrgX1 PAM inactive.
COCc1cc(Sc2ccc(Br)cc2)nc(-c2ccccc2)n1 was read as RGS4 inh inactive, RGS4 pot inactive, MrgX1 antag inactive, MrgX1 agonist inactive, MrgX1 PAM 8.87, MrgX1 allo conf inactive, HEK293 Ca flux inactive, HEK293 Ca counter inactive and HEK293 Ca cntr2 inactive.
`CC(C)(C)c1ccc(C(=O)NCC(=O)N2CCC3(CC2)NCCc2[nH]cnc23)cc1` gave RGS4 inh inactive, RGS4 pot inactive, MrgX1 antag inactive, MrgX1 agonist inactive and MrgX1 PAM inactive.
Screening Cc1ccn2c(=O)c(C(=O)NC3CCCCC3C)c(O)nc2c1 (configuration not stated) returned RGS4 inh inactive, RGS4 pot inactive, MrgX1 antag inactive, MrgX1 agonist inactive, MrgX1 PAM 9.3, MrgX1 allo conf inactive, HEK293 Ca flux inactive, HEK293 Ca counter inactive and HEK293 Ca cntr2 inactive.
Screening CCCN(c1ccc(C(=O)OC)cc1)S(=O)(=O)c1ccccc1 returned RGS4 inh inactive, RGS4 pot inactive, MrgX1 antag inactive, MrgX1 agonist inactive, MrgX1 PAM 9.75, MrgX1 allo conf inactive, HEK293 Ca flux inactive, HEK293 Ca counter inactive and HEK293 Ca cntr2 inactive.
`COc1cc([N+](=O)[O-])ccc1NC(=O)CSc1nnc(C)c(C)n1` gave RGS4 inh inactive, RGS4 pot inactive, MrgX1 antag inactive, MrgX1 agonist inactive and MrgX1 PAM inactive.
`Cc1ccc2nc(NC(=O)C3CC3C)sc2c1` (configuration not stated) gave RGS4 inh inactive, RGS4 pot inactive, MrgX1 antag inactive, MrgX1 agonist inactive and MrgX1 PAM inactive.
For CCS(=O)(=O)c1ncc(CO)n1CCc1ccccc1 the results were RGS4 inh inactive, RGS4 pot inactive, MrgX1 antag inactive, MrgX1 agonist inactive and MrgX1 PAM inactive.
For CCOC(=O)c1c(-c2ccccc2)csc1NC(=O)/C(C#N)=C/c1ccc(O)c(OC)c1 the results were RGS4 inh inactive, RGS4 pot inactive, MrgX1 antag inactive, MrgX1 agonist inactive, MrgX1 PAM 117, MrgX1 allo conf inactive, HEK293 Ca flux 0.049, HEK293 Ca counter inactive and HEK293 Ca cntr2 85.
For CC1(C)CC2CC(C)(CN2c2ncnc3ccccc23)C1 (configuration not stated) the results were RGS4 inh inactive, RGS4 pot inactive, MrgX1 antag inactive, MrgX1 agonist inactive, MrgX1 PAM 25, MrgX1 allo conf 25%, HEK293 Ca flux inactive, HEK293 Ca counter inactive and HEK293 Ca cntr2 inactive.
O=C(NC(NC(=S)Nc1ccc(Cl)cc1)C(Cl)(Cl)Cl)c1ccco1 (configuration not stated) was read as RGS4 inh inactive, RGS4 pot inactive, MrgX1 antag inactive, MrgX1 agonist inactive and MrgX1 PAM inactive.
CC1=CSC2=NC(=O)/C(=C/c3cccc(OC(=O)c4ccco4)c3)C(=N)N12 was read as RGS4 inh inactive, RGS4 pot inactive, MrgX1 antag inactive, MrgX1 agonist inactive, MrgX1 PAM 29, MrgX1 allo conf 12%, HEK293 Ca flux inactive, HEK293 Ca counter inactive and HEK293 Ca cntr2 inactive.
For CC1CC(C)CN(CCOc2ccc(Br)cc2)C1 (configuration not stated) the results were RGS4 inh inactive, RGS4 pot inactive, MrgX1 antag inactive, MrgX1 agonist inactive and MrgX1 PAM inactive.
CN(CCCNC(=O)c1ccc(CS(=O)c2ccc(Br)cc2)o1)Cc1ccccc1 (configuration not stated) was read as RGS4 inh inactive, RGS4 pot inactive, MrgX1 antag inactive, MrgX1 agonist inactive and MrgX1 PAM inactive.
Screening O=C(NCc1ccccc1F)c1ccc(S(=O)(=O)Nc2cccc(C(F)(F)F)c2)cc1 returned RGS4 inh inactive, RGS4 pot inactive, MrgX1 antag inactive, MrgX1 agonist inactive and MrgX1 PAM inactive.
`Nc1nc(Br)c2c(F)cccc2c1-c1ccc(Cl)cc1` gave RGS4 inh inactive, RGS4 pot inactive, MrgX1 antag inactive, MrgX1 agonist inactive, MrgX1 PAM 8.3, MrgX1 allo conf inactive, HEK293 Ca flux inactive, HEK293 Ca counter inactive and HEK293 Ca cntr2 inactive.
CNC(=S)N1N=C(c2ccc(Br)cc2)CC1c1ccc(Br)cc1 (configuration not stated) was read as RGS4 inh inactive, RGS4 pot inactive, MrgX1 antag inactive, MrgX1 agonist inactive and MrgX1 PAM inactive.
`O=C(Cn1c(NCCO)nc2ccccc21)c1ccccc1` gave RGS4 inh inactive, RGS4 pot inactive, MrgX1 antag inactive, MrgX1 agonist inactive, MrgX1 PAM 7.3, MrgX1 allo conf inactive, HEK293 Ca flux inactive, HEK293 Ca counter inactive and HEK293 Ca cntr2 inactive.
`O=C1CCC2=C(CCCC2=O)N1` gave RGS4 inh inactive, RGS4 pot inactive, MrgX1 antag inactive, MrgX1 agonist inactive, MrgX1 PAM 10, MrgX1 allo conf inactive, HEK293 Ca flux inactive, HEK293 Ca counter inactive and HEK293 Ca cntr2 inactive.
CCOc1cc(C)c(Cl)cc1S(=O)(=O)N(CC)CC was read as RGS4 inh inactive, RGS4 pot inactive, MrgX1 antag inactive, MrgX1 agonist inactive, MrgX1 PAM 7.53, MrgX1 allo conf inactive, HEK293 Ca flux inactive, HEK293 Ca counter inactive and HEK293 Ca cntr2 inactive.
CCn1c(-c2cc(-c3ccc(C)c(C)c3)nc3ccccc23)n[nH]c1=S was read as RGS4 inh inactive, RGS4 pot inactive, MrgX1 antag inactive, MrgX1 agonist inactive and MrgX1 PAM inactive.
Screening CC(=O)c1ccc2c(c1)c(C#N)c1ccccc1[n+]2[O-] returned RGS4 inh inactive and RGS4 pot inactive.
